Screening results from PubChem.
UCH37 inh: inhibitors of human UCH37 deubiquitinase, primary screen, biochemical, Ub-AMC cleavage, fluorescence; Ubiquitin carboxyl-terminal hydrolase isozyme L5 (Homo sapiens), Q9Y5K5; purified proteasome/UCH37; inhibition, % (test concentration not listed); hit rate 0.33% among 330,000;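 active means mean inhibition over replicate wells above about 20%, limit read from the data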;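 further: 0% = compound-free wells with enzyme and 100% = wells lacking proteasome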
Target sequence (Q9Y5K5 whole entry, looked up): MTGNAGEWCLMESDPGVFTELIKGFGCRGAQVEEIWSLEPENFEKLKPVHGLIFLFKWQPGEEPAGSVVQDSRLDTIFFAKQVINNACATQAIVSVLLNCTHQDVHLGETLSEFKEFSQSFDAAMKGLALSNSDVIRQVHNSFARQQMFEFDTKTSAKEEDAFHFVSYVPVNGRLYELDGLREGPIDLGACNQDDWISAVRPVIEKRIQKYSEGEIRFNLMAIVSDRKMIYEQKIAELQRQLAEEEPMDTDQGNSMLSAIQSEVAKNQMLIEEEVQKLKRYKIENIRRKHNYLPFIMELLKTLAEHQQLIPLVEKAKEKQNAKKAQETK
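Material: human UCH37 enzyme supplied as purified proteasome complex / Amount: 0.15 nM proteasome as dispensed / Buffer or medium: pH 7.4 Tris-HCl (50 mM) with ovalbumin, ATP-MgCl2, DTT / Times: preincubation 30 min, reaction 25 min, room temperature / Technique: AMC fluorescence from Ub-AMC cleavage, excitation 355 nm, emission 460 nm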
Fh CTSL1 inh: Fasciola hepatica cathepsin L1 inhibitors, primary screen, counter-screen for PFM18AAP inhibitor project, biochemical, QFRET, fluorogenic peptide substrate | recombinant F. hepatica cathepsin L1, Z-Leu-Arg-MCA fluorescence | inhibition, % at 5.96 µM | hit rate 0.49% among 300,000 | AID 1906, 2009;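 active means inhibition above the mean of all tested compounds plus 3 SD, set per screening campaign, cut at about 17% in these data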;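 further: 0% = plate median of test compound wells and 100% = 1 µM Z-Phe-Ala-diazomethylketone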
CHOP inh: inhibitors of CHOP promoter induction, primary screen, cell-based, unfolded protein response, luciferase reporter | hit rate 3.8% among 220,000 | inhibition, % at 10 µM | CHO-K1 CHOP-promoter luciferase, tunicamycin-induced, 15-18 h;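 active means compounds that reduced the stress-induced luciferase reporter signal by more than about 70% of percent inhibition, limit read from the data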;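 further: 0% = tunicamycin plus vehicle and 100% = wells without tunicamycin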
UPR XBP1 act: activators of adaptive XBP1 UPR arm, primary screen, cell-based, CHO-XBP1 luciferase reporter, luminescence, uHTS; activation, % at 20 µM; IRE1-XBP1 UPR activation; percent of tunicamycin response, DMSO as zero; hit rate 0.33% among 330,000;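 active means versus positive control, 20 µM dose yields 30% or more activation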;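 further: 100% = tunicamycin at 10 µg/mL and 0% = DMSO only wells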
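Material: CHO-XBP1 cells stably carrying IRE1-XBP1-driven luciferase reporter / Amount: 1000 cells per well / Compound: 20 µM, 1% DMSO / Times: 6 h treatment, 37 °C / Detection: luciferase luminescence / Measure: % activation of reporter signal versus tunicamycin and DMSO controls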
UPR CHOP act: activators of apoptotic CHOP UPR arm, primary screen, cell-based, CHO-CHOP luciferase reporter, luminescence, uHTS; UPR activation; percent of tunicamycin response over DMSO baseline; activation, % at 10 µM; hit rate 0.34% among 330,000;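 active means at 10 µM dose, activation of 40% or more, normalized to positive control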;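 further: 100% = tunicamycin at 10 µg/mL and 0% = DMSO alone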
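Assay system: CHO-CHOP cells, stable luciferase reporter of PERK-eIF2a-CHOP signalling / Buffer or medium: F12 plus 10% serum / Compound dosing: one dose, 10 µM in 0.5% DMSO / Times: 6 h compound treatment, 37 °C / Technique: luciferase luminescence / Read-out: % reporter activation, DMSO baseline versus tunicamycin full activation / Benchmarks: tunicamycin and DMSO controls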
* = called active by the depositor; i = inactive; nt = no result shown. Only a selection was taken, and hits are over-represented in it overall.

SMILES	UCH37 inh	Fh CTSL1 inh	CHOP inh	UPR XBP1 act	UPR CHOP act
COc1ccc(C=Nn2c(N)c(S(=O)(=O)c3cccs3)c3nc4ccccc4nc32)cc1OC	-96.9	nt	nt	nt	nt
CC(C)Oc1ccc(/C=N/NC(=O)C2CCCN2S(=O)(=O)c2ccc(Cl)cc2)cc1 (stereo not drawn)	nt	0.5	78.9*	-0.9	1.1
COc1ccc(OC)c(C=NNC(=O)c2cc[n+](Cc3ccccc3)cc2)c1	-17.4	nt	nt	nt	nt
O=C(NN=C/C(Br)=C/c1ccccc1)c1cnccn1	9.4	nt	nt	nt	nt
O=C(CNC(=O)c1ccccc1)OC(C(=O)c1ccccc1)c1ccccc1 (stereo not drawn)	2.0	18.1*	17.4	-0.2	-1.9
Cc1cc(C(=O)OC(C(=O)Nc2cccc(C(F)(F)F)c2)c2ccccc2)c(C)o1 (stereo not drawn)	1.5	-2.0	82.7*	-1.8	1.0
COc1nc(N(C)S(=O)(=O)c2ccc(C)cc2)nc(C)c1Cl	-1.3	2.2	83.3*	0.6	10.8
O=C(N/N=C/c1cccc(C(F)(F)F)c1)C1CCN(c2ncc(C(F)(F)F)cc2Cl)CC1	nt	-2.2	83.2*	21.4	-2.6
FC(F)Oc1ccc(C=NNC(=S)Nc2cc(C(F)(F)F)ccc2Cl)cc1	1.1	nt	nt	nt	nt
CCOC(=O)/C=C/C(=O)Nc1ccc(Oc2ccccc2)cc1	0.3	31.3*	50.6	6.7	8.5
CCCCCCC(=O)NN=Cc1ccco1	2.8	nt	nt	nt	nt
CCN(CC)c1ccc(C=NN2CCN(Cc3ccc(Cl)cc3)CC2)c(O)c1	10.2	nt	nt	nt	nt
COc1ccc(C2N(Cc3ccccc3)CC(=O)N2N=C(C)c2ccccc2)cc1 (stereo not drawn)	1.5	nt	nt	nt	nt
COc1cccc(CN2CCN(c3cccc(C(F)(F)F)c3)CC2)c1OC	1.2	3.9	71.3*	0.0	-0.5
CC(=NNc1ccc([N+](=O)[O-])cc1)c1ccc(-n2nncc2C(C)(C)C)cc1	5.8	nt	nt	nt	nt
CN1C(=O)/C(=C/c2ccccc2Cl)Sc2ccc(C(=O)NCc3cccnc3)cc21	-7.2	0.2	81.5*	-1.1	0.9
CCOC(=O)c1sc(NC(=O)c2cc(-c3ccccc3C)nc3ccccc23)c(C#N)c1C	3.4	1.2	71.8*	-3.8	5.3
c1ccc(C2=NOC(c3nnc(-c4ccccc4)o3)C2)cc1 (stereo not drawn)	33.2*	-0.4	nt	-1.0	1.2
c1coc(-c2nnc(-c3ccco3)nn2)c1	31.9*	22.7*	nt	-1.8	7.1
COc1ccccc1C(=O)NNC(=O)C(=O)Nc1ccc(C)c(Cl)c1	nt	-1.2	nt	1.7	0.7
Clc1ccccc1CN1CCN(N=Cc2ccncc2)CC1	4.9	nt	nt	nt	nt
CC(C)C[C@H](NC(=O)c1[nH]cnc1C(=O)Nc1ccc(CNC(=O)OC(C)(C)C)cc1)C(=O)OC(C)(C)C	1.9	10.4	84.5*	11.5	4.6
CC(=O)NN=C(C)CC(=O)Nc1cccc2c1CCCC2	2.6	nt	nt	nt	nt
Nc1cc(=O)[nH]c(SCC(=O)N2N=C(c3ccc4ccccc4c3)CC2c2ccccc2)n1 (stereo not drawn)	-18.4	0.4	86.3*	-0.7	-0.3
COc1ccc(/C=N/NC(=O)c2nn(-c3ccccc3)c(=O)c3c(N)scc23)cc1	nt	30.9*	-30.3	-2.7	0.6
SMILES	UCH37 inh	Fh CTSL1 inh	CHOP inh	UPR XBP1 act	UPR CHOP act
O=C(O)/C=C/C(=O)Nc1ccc(Oc2ccccc2)cc1	3.8	4.9	20.9	-0.3	3.0
C#CCNC(=O)C1=C[C@@H](c2ccc(Br)cc2)[C@H](CCCO)[C@@H](OCC)O1	24.2*	0.8	11.8	-0.6	-0.7
CCOc1ccc(CNc2cccc(SC)c2)cc1	4.0	-1.5	86.9*	1.9	-1.5
S=C(NCCc1ccccc1)NN=Cc1cccs1	2.8	nt	nt	nt	nt
CCCCCC1CC(CC(=O)NC(=S)Nc2ccc([N+](=O)[O-])cc2)C(=O)O1 (stereo not drawn)	0.3	2.1	85.0*	-5.7	-2.2
CCOc1ccccc1C=NNc1cnn(Cc2ccccc2)c(=O)c1Cl	-2.0	nt	nt	nt	nt
COC(=O)c1cc2sccc2n1CC(=O)Nc1cccc(SC)c1	5.3	0.4	85.2*	-2.0	2.2
Cc1ccc(/C=C/c2nc3ccccc3c(=O)[nH]2)cc1	-94.2	-0.4	88.1*	-6.7	-5.2
O=C(CSc1nc(-c2ccccc2)nc2c1Cc1ccccc1O2)Nc1ccc(C(=O)O)cc1	16.2	nt	76.7*	nt	nt
Cc1ccc(C)c(Cn2nnc3c(=O)[nH]c(C4CCCN(S(=O)(=O)Cc5ccccc5)C4)nc32)c1 (stereo not drawn)	-0.6	1.6	nt	102.8*	0.7
Cc1ccc(C=NNC(=O)c2cc3c(ccc4ccccc43)o2)cc1[N+](=O)[O-]	1.0	nt	nt	nt	nt
O=c1[nH]c(=O)n(-c2cc(Br)c(O)c(Br)c2)cc1Br	1.0	32.8*	nt	-0.9	0.6
O=C(O)c1cn(-c2ccccc2)nc1-c1ccncc1	0.7	0.3	15.7	-2.3	-0.9
Cc1ccc2nc(SCC(=O)NN=Cc3ccc(C(=O)O)cc3)cc(C)c2c1	0.8	nt	nt	nt	nt
CCOC(=O)C1=C(C)N=c2sc(=Cc3ccc(OC(C)=O)c(OCC)c3)c(=O)n2C1/C=C/c1ccccc1 (stereo not drawn)	3.5	nt	nt	nt	nt
Cc1ccc2nc(-c3ccc(NC(=S)NC(=O)CC(C)C)cc3)sc2c1	0.5	2.8	96.1*	8.3	5.9
CC(C)(C)Nc1nc(N2CCCC2)nc(N2CCCC2)n1	-1.3	0.8	76.8*	-4.7	0.6
CCOc1ccc(OCc2ccc(C(=O)N3CCCC3)o2)cc1	2.0	-4.9	-47.4	-3.5	2.0
Cc1cccc(OCCCC(=O)Nc2ccc(Br)cc2)c1	-1.0	-0.5	84.4*	0.4	-1.7
CCSc1nc(N)c(C#N)c(-c2ccco2)c1C#N	-2.0	-4.7	22.1	6.2	1.0
COc1ccc(C(=O)OC(C(=O)c2ccccc2)c2ccccc2)cc1 (stereo not drawn)	1.7	-13.5	72.3*	-1.9	-1.8
Cc1c(C(=O)NN=Cc2cccnc2)sc(=S)n1C	9.5	nt	nt	nt	nt
O=C(O)c1cccc(N2C(=O)c3cccc4cccc(c34)C2=O)c1	-11.8	nt	nt	-2.4	0.2
CC(=O)Nc1ccc(NC(=O)C/C(C)=N/NC(=O)C(=O)Nc2ccc(C)c(Cl)c2)cc1	nt	1.3	87.2*	-5.3	2.4
NC(=S)NNC(=O)c1ccccc1Cl	2.4	9.1	-15.4	-0.8	0.3
Cc1ccc(OCCN2CCN(CC(O)Cn3c4ccccc4c4ccccc43)CC2)cc1 (stereo not drawn)	0.4	1.1	95.9*	6.1	2.2
Cc1cc(C)cc(C(=O)O/N=C(\N)c2ccc(Br)cc2)c1	-0.1	-1.1	71.8*	-0.1	4.9
Cc1ccc(C(=O)Nc2cc3ccccc3oc2=O)cc1	-249.4	0.4	104.2*	-7.4	-8.3
